Assay results pooled from the literature.
Each line is one published result; the experiments were not run side by side.
PDE4D: 3',5'-cyclic-AMP phosphodiesterase 4D (PDE4D, Homo sapiens, UniProt Q08499)
MAK: Serine/threonine-protein kinase MAK (MAK, Homo sapiens, UniProt P20794)
MTNR1B: Melatonin receptor type 1B (MTNR1B, Homo sapiens, UniProt P49286)

`CN[C@]1(c2ccccc2Cl)CCCCC1=O` has an inhibition of -3% (Mitogen-activated protein kinase 1 (MAPK1, Homo sapiens, UniProt P28482); enzyme activity, inhibitor; 30 µM).
For `CN[C@@H](C)[C@H](O)c1ccccc1`, the inhibition was -7.03% (PDE4D; enzyme activity, inhibitor, radiometric; 50 µM).
`Nc1ncc(-c2nc(N3CCOCC3)nc(N3CCOCC3)n2)c(C(F)F)n1` has a remaining binding of 100% (MAK; binding, competition with immobilised ligand; 10 µM).
`COc1ccc2[nH]cc(CCNC(=O)CI)c2c1` gave an Emax of 103% (MTNR1B; cAMP, agonist, TR-FRET; CHO-K1; 20 min).
For `CC(=O)O[C@H]1C[C@H]2[C@@H]([C@H](OC(C)=O)C[C@@H]3CC(NCCCNc4ccnc5cc(Cl)ccc45)CC[C@@]32C)[C@@H]2CC[C@H]([C@H](C)CCCNCCCNc3ccnc4cc(Cl)ccc34)[C@@]12C` (mixture of isomers), the inhibition was 99% (Botulinum neurotoxin type A, protease (Clostridium botulinum, UniProt P0DPI0); enzyme activity, inhibitor; 10 µM).
The remaining binding of `Cc1nn(C)cc1-c1nc2c(N3CCN(Cc4ccc(Cl)cc4)CC3)c(Cl)cnc2[nH]1` is reported as 85% (MAK; binding, competition with immobilised ligand; 1 µM).
`COc1ncccc1-c1cnn2ccc(N3CCN(C(=O)OC(C)C)CC3)nc12` has a remaining binding of 100% (Non-receptor tyrosine-protein kinase TNK1 (TNK1, Homo sapiens, UniProt Q13470); binding, competition with immobilised ligand; 1 µM).
For `COc1ccc2cccc(C(CO)CNC(=O)CF)c2c1` (stereo not shown), the Emax was 93% (MTNR1B; cAMP, agonist, TR-FRET; CHO-K1; 20 min).
With `O=C1C[C@@H]2OCC=C3CN4CC[C@]56c7ccccc7N1[C@H]5[C@H]2[C@H]3C[C@H]46` the inhibition was 38.1% (Cyclin-dependent kinase 7, with cyclin H (CDK7, Homo sapiens, UniProt P50613); enzyme activity, inhibitor, ADP detection; 10 µM).
For `O=C(O)CC(O)(CC(=O)O)C(=O)O`, the inhibition was 16.6% (PDE4D; enzyme activity, inhibitor, radiometric; 5 µM).
